The values below come from ChEMBL document CHEMBL2396650, “A potent small-molecule inhibitor of the MDM2-p53 interaction (MI-888) achieved complete and durable tumor regression in mice” (J Med Chem, 2013).

In series [1] the test system is Mus musculus. As to the kind of experiment: Toxicity in mouse xenografted with human RS4:11 cells assessed as sign of toxicity at 100 to 200 mg/kg, po qd after 3 weeks. Format: organism-based, RS4:11 cell. More on the design: dose 100-200 mg/kg, route oral. The conditions noted are these: in vivo, 504 h. In a few lines:
(§1)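 RS4;11 acute leukemia xenografts in mice; dosing began when tumors averaged 150 mm3. Oral gavage of 100 or 200 mg/kg once daily for 3 weeks. Tumor volume tracked during and after dosing; body weight and signs of toxicity monitored throughout.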

In series [2] the test system is SJSA-1. Put plainly: Antitumor activity against human SJSA1 cells xenografted in SCID mouse assessed as tumor regression at 100 mg/kg, po qd administered for 2 weeks measured for 60 days. The class given is functional, organism-based. Also on record: dose 100 mg/kg.
For the next series, the system named is RS4-11. Put plainly: Antitumor activity against human RS4:11 cells xenografted in mouse assessed as tumor regression at 200 mg/kg, po qd administered for 3 weeks measured after 26 days. Format: functional, organism-based. Also on record: dose 200 mg/kg. The gist of the method: as §1
Series [3] deals with SJSA-1. Put plainly: Antitumor activity against human SJSA1 cells xenografted in SCID mouse assessed as upregulation of p21 expression in tumor at 100 mg/kg, po measured at 24 hrs by Western blot analysis. Format: functional, organism-based. More on the design: dose 100 mg/kg. On the technique in general: In xenograft studies the graft and the host belong to different species.

For series [4], the system named is SJSA-1. Put plainly: Antitumor activity against human SJSA1 cells xenografted in SCID mouse assessed as upregulation of p53 expression in tumor at 100 mg/kg, po measured at 24 hrs by Western blot analysis. Format: functional, organism-based. Also on record: dose 100 mg/kg.
Another series has as its system Liver. Put plainly: Half life in mouse liver microsomes. Format: ADME, Microsome. The gist of the method:
(§2)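 Half-life determined by incubation in mouse, rat and human liver microsomes; T1/2 in minutes.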
In general terms: Liver microsomes are vesicles of endoplasmic reticulum, rich in cytochrome P450 enzymes.

Series [5] relates to SJSA-1. Put plainly: Antitumor activity against human SJSA1 cells xenografted in SCID mouse assessed as upregulation of MDM2 expression in tumor at 100 mg/kg, po measured at 3 to 6 hrs by Western blot analysis. More on the design: dose 100 mg/kg. Format: functional, organism-based.
Series [6] relates to Rattus norvegicus. As to the kind of experiment: AUC (0 to t) in Sprague-Dawley rat at 25 mg/kg, po. Format: ADME, organism-based, Plasma. Also on record: dose 25 mg/kg, route oral. The conditions noted are these: in vivo.
Series [7] is described as follows: Antitumor activity against human RS4:11 cells xenografted in mouse assessed as tumor growth inhibition at 200 mg/kg, po qd administered for 3 weeks measured after 4 days relative to vehicle-treated control. The class given is functional. The conditions noted are these: read-out: TGI. In a few lines:
as §1

The test system of series [8] is SJSA-1. Put plainly: Antitumor activity against human SJSA1 cells xenografted in SCID mouse assessed as tumor growth inhibition at 30 mg/kg, po qd measured after 2 weeks. The class given is functional, organism-based. Also on record: dose 30 mg/kg.
The test system of series [9] is Rattus norvegicus. Put plainly: Cmax in Sprague-Dawley rat at 25 mg/kg, po. Format: ADME, organism-based. Also on record: dose 25 mg/kg, route oral. The conditions noted are these: in vivo.
Series [10] deals with SJSA-1. Put plainly: Antitumor activity against human SJSA1 cells xenografted in SCID mouse assessed as tumor growth inhibition at 100 mg/kg, po qd administered for 2 weeks measured after 5 days relative to vehicle-treated control. Format: functional. The conditions noted are these: read-out: TGI.
Series [11] has as its system SJSA-1. Put plainly: Antitumor activity against human SJSA1 cells xenografted in SCID mouse assessed as upregulation of p53 expression in tumor at 100 mg/kg, po measured at 3 to 6 hrs by Western blot analysis. Format: functional, organism-based. Also on record: dose 100 mg/kg.
Series [12] concerns Mus musculus. As to the kind of experiment: Toxicity in mouse xenografted with human RS4:11 cells assessed as body weight loss at 100 to 200 mg/kg, po qd after 3 weeks. The class given is organism-based, RS4:11 cell. More on the design: dose 100-200 mg/kg, route oral. The conditions noted are these: in vivo, 504 h. In a few lines:
as §1

Series [13] deals with SJSA-1. Put plainly: Induction of apoptosis in human SJSA1 cells xenografted in SCID mouse assessed as PARP cleavage at 100 mg/kg, po measured at 24 hrs by Western blot analysis. Format: functional, organism-based. More on the design: dose 100 mg/kg.
Series [14] concerns SJSA-1. As to the kind of experiment: Antitumor activity against human SJSA1 cells xenografted in SCID mouse assessed as tumor growth inhibition at 10 mg/kg, po qd measured after 2 weeks. Format: functional, organism-based. Also on record: dose 10 mg/kg.
The subject of series [15] is SJSA-1. As to the kind of experiment: Induction of apoptosis in human SJSA1 cells xenografted in SCID mouse assessed as PARP cleavage at 100 mg/kg, po measured at 1 to 6 hrs by Western blot analysis. Format: functional, organism-based. Also on record: dose 100 mg/kg.
Series [16] has as its system SJSA-1. As to the kind of experiment: Antitumor activity against human SJSA1 cells xenografted in SCID mouse assessed as upregulation of p21 expression in tumor at 100 mg/kg, po measured at 3 to 6 hrs by Western blot analysis. The class given is functional, organism-based. Also on record: dose 100 mg/kg.
Series [17] relates to SJSA-1. Put plainly: Induction of apoptosis in human SJSA1 cells xenografted in SCID mouse assessed as caspase-3 cleavage at 100 mg/kg, po measured at 24 hrs by Western blot analysis. Format: functional, organism-based. More on the design: dose 100 mg/kg.
Series [18] concerns SJSA-1. Put plainly: Antitumor activity against human SJSA1 cells xenografted in SCID mouse assessed as upregulation of MDM2 expression in tumor at 100 mg/kg, po measured at 24 hrs by Western blot analysis. Format: functional, organism-based. Also on record: dose 100 mg/kg.
In series [19] the test system is Mus musculus. As to the kind of experiment: Toxicity in SCID mouse xenografted with human SJSA1 cells assessed as sign of toxicity at 10 to 100 mg/kg, po qd measured after 2 weeks. More on the design: dose 10-100 mg/kg, route oral. The class given is organism-based, SJSA-1. The conditions noted are these: in vivo, 336 h.
Series [20] in a line: Antitumor activity against human RS4:11 cells xenografted in mouse assessed as tumor growth inhibition at 100 mg/kg, po qd administered for 3 weeks measured after 4 days relative to vehicle-treated control. The class given is functional. The settings on record: read-out: TGI. The gist of the method: as §1
For series [21], the system named is Liver microsomes. As to the kind of experiment: Half life in rat liver microsomes. Format: ADME, Microsome. The gist of the method: as §2
The subject of series [22] is SJSA-1. As to the kind of experiment: Antitumor activity against human SJSA1 cells xenografted in SCID mouse assessed as tumor growth inhibition at 100 mg/kg, po qd administered for 2 weeks measured after 10 days. Also on record: dose 100 mg/kg. The class given is functional, organism-based.
Series [23] relates to Mus musculus. As to the kind of experiment: Toxicity in SCID mouse xenografted with human SJSA1 cells assessed as body weight loss at 10 to 100 mg/kg, po qd measured after 2 weeks. The conditions noted are these: in vivo, 336 h. Format: organism-based, SJSA-1. Also on record: dose 10-100 mg/kg, route oral.
Series [24] concerns SJSA-1. Put plainly: Induction of apoptosis in human SJSA1 cells xenografted in SCID mouse assessed as caspase-3 cleavage at 100 mg/kg, po measured at 1 to 6 hrs by Western blot analysis. Format: functional, organism-based. Also on record: dose 100 mg/kg.
Series [25] relates to Rattus norvegicus. As to the kind of experiment: Half life in Sprague-Dawley rat at 25 mg/kg, po. The class given is ADME, organism-based. More on the design: dose 25 mg/kg, route oral. The settings on record: in vivo.
The subject of series [26] is Liver microsomes. As to the kind of experiment: Half life in human liver microsomes. The class given is ADME, Microsome. In a few lines:
as §2

Activity calls are given as the source filed them. The rule behind the calls is not given here.

Regarding `CC(C)(C)C[C@@H]1N[C@@H](C(=O)N[C@H]2C[C@@](C)(O)C2)[C@H](c2cccc(Cl)c2F)[C@]12C(=O)Nc1cc(Cl)ccc12`, the Activity entry with Mus musculus [1], in the series on Mus musculus [12], in the series on Mus musculus [19] and with Mus musculus [23] was “Non-toxic” each time. For the same compound, the outcome with SJSA-1 [2], in the series with RS4-11, with SJSA-1 [5], with SJSA-1 [11], with SJSA-1 [13] and in the series with SJSA-1 [16] was Active. The result in the series with SJSA-1 [17] was Active. Also, the result with SJSA-1 [3], in the series on SJSA-1 [4], in the series with SJSA-1 [15], in the series on SJSA-1 [18] and with SJSA-1 [24] was inactive. For the same compound, the t1/2 with Liver is above 1 h; with Liver microsomes [21] it was above 1 h; with Rattus norvegicus [25] it was 3.2 h. Moreover, in the series with Rattus norvegicus [6], the AUCt was 14900 ng·h/mL. Also, the inhibition in vivo at 200 mg/kg in series [7] stood at 80%. The TGI entry with SJSA-1 [8] and in the series on SJSA-1 [22] was “Active” in each case. In the series with Rattus norvegicus [9], this compound gave a Cmax of 1726 ng/mL. In addition, the inhibition in vivo at 100 mg/kg in the series on SJSA-1 [10] is above 70%; in [20], 61%. The TGI result in the series on SJSA-1 [14] was “inactive”.

As to `CC(C)(C)C[C@@H]1N[C@@H](C(=O)N[C@H]2CC[C@H](O)C2)[C@H](c2cccc(Cl)c2F)[C@]12C(=O)Nc1cc(Cl)ccc12`, the values for the t1/2 in the series with Liver, in the series on Liver microsomes [26] and in the series on Liver microsomes [21] were above 1 h, 0.918 h and 0.352 h, respectively.

Consider `CC(C)(C)C[C@@H]1N[C@@H](C(=O)NCC(C)(C)O)[C@H](c2cccc(Cl)c2F)[C@]12C(=O)Nc1cc(Cl)ccc12`, for which the t1/2 in the series on Liver, in the series with Liver microsomes [26] and with Liver microsomes [21] was above 1 h each time.

Take `CC(C)(C)C[C@H]1N[C@@H](C(=O)NCC[C@H](O)CO)[C@H](c2cccc(Cl)c2)[C@@]12C(=O)Nc1cc(Cl)c(F)cc12`: the t1/2 with Liver was above 1 h; in the series on Liver microsomes [26], above 1 h; in the series on Liver microsomes [21], 0.337 h.

In turn, `CC(C)(C)C[C@@H]1N[C@@H](C(=O)N[C@H]2C[C@](C)(O)C2)[C@H](c2cccc(Cl)c2F)[C@]12C(=O)Nc1cc(Cl)ccc12` registered a t1/2 in the series with Liver microsomes [26] above 1 h.

In the case of `CC(C)(C)C[C@@H]1N[C@@H](C(=O)N[C@H]2C[C@@H](O)C2)[C@H](c2cccc(Cl)c2F)[C@]12C(=O)Nc1cc(Cl)ccc12`, the t1/2 with Liver stood at 0.343 h; in the series with Liver microsomes [26] it was 0.513 h; in the series with Liver microsomes [21] it was 0.368 h.

As for `CC(C)(C)C[C@@H]1N[C@@H](C(=O)N[C@H]2CC[C@@H](O)C2)[C@H](c2cccc(Cl)c2F)[C@]12C(=O)Nc1cc(Cl)ccc12`, the t1/2 with Liver turned out to be 0.025 h; in the series with Liver microsomes [26], 0.067 h; with Liver microsomes [21] it was 0.0633 h.

Turning to `CC(C)(C)C[C@@H]1N[C@@H](C(=O)NCC[C@H](O)CO)[C@H](c2cccc(Cl)c2F)[C@]12C(=O)Nc1cc(Cl)ccc12`, the t1/2 with Liver was above 1 h; in the series with Liver microsomes [26], above 1 h; in the series on Liver microsomes [21] it was 0.272 h; in the series with Rattus norvegicus [25], 3.4 h. The AUCt in the series with Rattus norvegicus [6] stood at 2140 ng·h/mL. This compound also showed a Cmax in the series on Rattus norvegicus [9] of 675 ng/mL.

Consider `CC(C)(C)C[C@@H]1N[C@@H](C(=O)N[C@H]2C[C@H](O)C2)[C@H](c2cccc(Cl)c2F)[C@]12C(=O)Nc1cc(Cl)ccc12`, for which the t1/2 with Liver was above 1 h; in the series with Liver microsomes [26] it was 0.902 h; with Liver microsomes [21], 0.318 h.

In general, Cmax refers to the highest concentration seen after dosing.
